Test results from ChEMBL document CHEMBL4715714, “Design, synthesis and biological evaluation of thiosemicarbazones, hydrazinobenzothiazoles and arylhydrazones as anticancer agents with a potential to overcome multidrug resistance” (Eur J Med Chem, 2016).
Activity calls are given as the source filed them. The rule behind the calls is not given here.

Columns and labels:
MES-SA/Dx5 [1] = assay: Cytotoxicity against human MES-SA/DX5 cells assessed as inhibition of cell proliferation at >=50 uM incubated for 72 hrs by MTT assay; format: functional, cell-based; details: dose microM >=50, time 72.0 hrs
Method in brief: (§1)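 Cells were seeded (10000/well for A2780, 5000/well for MES-SA/Dx5 and KB-3-1/V1) and left to attach 12 h, then exposed to compound for 72 h. Medium was removed, and MTT (0.83 mg/mL) was added for 1 h at 37 °C. Cells were lysed in DMSO and absorbance read at 540 nm. Signal was corrected for unstained lysate background, normalized to untreated cells, and IC50 taken from a sigmoidal dose-response fit.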

KB-V1 [2] = assay: Cytotoxicity against human KB-V1 cells assessed as inhibition of cell proliferation incubated for 72 hrs by MTT assay; format: functional, cell-based; details: for IC50: KB-V1, 72 h; method in brief: as §1
MES-SA [3] = assay: Cytotoxicity against human MES-SA cells assessed as inhibition of cell proliferation incubated for 72 hrs by MTT assay; format: functional, cell-based; method in brief: as §1
KB-V1 [4] = assay: Cytotoxicity against human KB-V1 cells assessed as inhibition of cell proliferation at >=50 uM incubated for 72 hrs by MTT assay; format: functional, cell-based; details: dose microM >=50, time 72.0 hrs; method in brief: as §1
KB 3-1 [5] = assay: Cytotoxicity against human KB-3-1 cells assessed as inhibition of cell proliferation incubated for 72 hrs by MTT assay; format: functional, cell-based; details: for IC50: KB 3-1, 72 h; method in brief: as §1
MES-SA [6] = assay: Cytotoxicity against human MES-SA cells assessed as inhibition of cell proliferation at >=50 uM incubated for 72 hrs by MTT assay; format: functional, cell-based; details: dose microM >=50, time 72.0 hrs; method in brief: as §1
MES-SA/Dx5 [7] = assay: Cytotoxicity against human MES-SA/DX5 cells assessed as inhibition of cell proliferation incubated for 72 hrs by MTT assay; format: functional, cell-based; details: for IC50: MES-SA/Dx5, 72 h; method in brief: as §1
KB 3-1 [8] = assay: Cytotoxicity against human KB-3-1 cells assessed as inhibition of cell proliferation at >=50 uM incubated for 72 hrs by MTT assay; format: functional, cell-based; details: dose microM >=50, time 72.0 hrs; method in brief: as §1
MES-SA/Dx5 [9] = assay: Cytotoxicity against human MES-SA/DX5 cells transfected with mCherry fluorescent protein incubated for 72 hrs in presence of efflux pump inhibitor, Tariquidar by fluorescence assay; format: functional, cell-based
Method in brief: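 The mCherry-expressing cells (lentiviral) were seeded at 5000 or 2500 per well, attached for 24 h, and exposed 72 h to compounds with Tariquidar coadministered. Live-cell signal was fluorescence at 585 nm excitation and 610 nm emission.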

KB-V1 [10] = assay: Cytotoxicity against human KB-V1 cells assessed as inhibition of cell proliferation incubated for 72 hrs in presence of efflux pump inhibitor, Tariquidar by MTT assay; format: functional, cell-based
MES-SA [11] = assay: Cytotoxicity against human MES-SA cells transfected with mCherry fluorescent protein assessed as inhibition of cell proliferation incubated for 72 hrs by fluorescent assay; format: functional, cell-based; details: Homo sapiens, MES-SA, 72 h; read-out: IC50
Method in brief: (§2)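 MES-SA and MES-SA/Dx5 cells were made to stably express mCherry by lentiviral transduction. Cells were seeded at 5000 (96-well) or 2500 (384-well) per well, allowed to attach 24 h, then treated with compound dilutions for 72 h. Viability was read as fluorescence, excitation 585 nm, emission 610 nm.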

MES-SA/Dx5 [12] = assay: Cytotoxicity against human MES-SA/DX5 cells transfected with mCherry fluorescent protein assessed as inhibition of cell proliferation incubated for 72 hrs by fluorescent assay; format: functional, cell-based; details: Homo sapiens, MES-SA/Dx5, 72 h; read-out: IC50; method in brief: as §2
[13] = Selectivity ratio of IC50 for human A2780 cells to IC50 for human A2780adr cells incubated for 72 hrs by MTT assay; format: functional
Method in brief: (§3)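 The selectivity ratio is the IC50 in P-gp-negative parental cells divided by the IC50 in the P-gp-positive resistant partner.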

A2780 ADR = assay: Cytotoxicity against human A2780adr cells assessed as inhibition of cell proliferation incubated for 72 hrs in presence of efflux pump inhibitor, Tariquidar by MTT assay; format: functional, cell-based
A2780 = assay: Cytotoxicity against human A2780 cells assessed as inhibition of cell proliferation incubated for 72 hrs by MTT assay; format: functional, cell-based; details: A2780, 72 h; method in brief: as §1
[14] = Selectivity ratio of IC50 for human MES-SA cells to IC50 for human MES-SA/DX5 cells incubated for 72 hrs by MTT assay; format: functional; method in brief: as §3
[15] = Selectivity ratio of IC50 for human MES-SA cells transfected with mCherry to IC50 for human MES-SA/DX5 cells transfected with mCherry incubated for 72 hrs by fluorescent assay; format: functional
[16] = Cytotoxicity against human A2780adr cells assessed as inhibition of cell proliferation incubated for 72 hrs by MTT assay; format: functional, cell-based; details: A2780 ADR; method in brief: as §1
MES-SA/Dx5 [17] = assay: Reduction in P-gp expression in human MES-SA/DX5 cells measured after 5 rounds of treatment by DAPI staining based immunocytochemistry analysis; format: functional, cell-based
Method in brief: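 Treated cells were plated in chamber slides, fixed after 1 day in 4% paraformaldehyde for 15 min, and blocked 1 h (BSA, fish gelatin, goat serum, Triton X-100). They were stained with anti-P-gp MRK16 (1:500, 1 h), then PE goat anti-mouse IgG (1:250, 1 h), with DAPI 1 µM for 10 min. Imaging used fluorescence and confocal microscopy.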

MES-SA/Dx5 [18] = assay: Reduction in P-gp expression in human MES-SA/DX5 cells at IC20 concentration incubated for 5 days by calcein-AM staining based flow cytometric analysis; format: functional, cell-based; details: time 5.0 day
Method in brief: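 MES-SA/Dx5 cells were grown 5 days with compound at IC20 values calculated from viability assays, then recovered in drug-free medium refreshed every fifth day. At 80% confluency, cells were stained with Calcein AM with or without verapamil, with TO-PRO-3 excluding dead cells, and analysed by flow cytometry for the P-gp-negative fraction.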

[19] = Selectivity ratio of IC50 for human KB-3-1 cells to IC50 for human KB-V1 cells incubated for 72 hrs by MTT assay; format: functional; method in brief: as §3
MES-SA/Dx5 [20] = assay: Cytotoxicity against human MES-SA/DX5 cells incubated for 72 hrs in presence of efflux pump inhibitor, Tariquidar by MTT assay; format: functional, cell-based
Method in brief: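 Run as the 72 h MTT viability readout (12 h attachment, MTT 0.83 mg/mL for 1 h, DMSO lysis, A540), with the P-gp inhibitor Tariquidar at 1 µM co-present. IC50 came from sigmoidal fits of 2 to 4 independent experiments.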

MES-SA/Dx5 [21] = assay: Cytotoxicity against human MES-SA/DX5 cells assessed as inhibition of cell proliferation at <50 uM incubated for 72 hrs by MTT assay; format: functional, cell-based; details: dose microM <50, time 72.0 hrs; method in brief: as §1
MES-SA [22] = assay: Cytotoxicity against human MES-SA cells assessed as inhibition of cell proliferation at <50 uM incubated for 72 hrs by MTT assay; format: functional, cell-based; details: dose microM <50, time 72.0 hrs; method in brief: as §1

Which Activity (MES-SA/Dx5 [1]) does the source give for `COc1ccc(NC(=S)NNc2nc3ccccc3s2)cc1` here?
The Activity was “inactive”.

What about the pIC50 (KB-V1 [2]) of the same molecule?
The pIC50 was “inactive”.

What about the pIC50 (MES-SA [3]) of the same molecule?
Its pIC50 is “inactive”.

What about the Activity (KB-V1 [4]) of the same molecule?
The Activity was “inactive”.

What about the pIC50 (KB 3-1 [5]) of the same molecule?
The pIC50 was “inactive”.

And the Activity (MES-SA [6])?
Its Activity is “inactive”.

What about the pIC50 (MES-SA/Dx5 [7]) of the same molecule?
The pIC50 was “inactive”.

And the Activity (KB 3-1 [8])?
The Activity was “inactive”.

Which results are given for `O=C1Nc2ccccc2/C1=N/NC(=S)Nc1ccc([N+](=O)[O-])cc1`?
Activity (MES-SA/Dx5 [9]): inactive; Activity (KB-V1 [10]): inactive; IC50 (MES-SA [11]): 15.8 µM; IC50 (KB-V1 [2]; read-out: IC50): 4.58 µM; IC50 (KB-V1 [2]; read-out: pIC50 (converted)): 4.47 µM; IC50 (MES-SA/Dx5 [12]): 7.55 µM; Ratio IC50 [13]: 2.98; Activity (A2780 ADR): inactive; IC50 (MES-SA [3]; read-out: IC50): 9.17 µM; IC50 (MES-SA [3]; read-out: pIC50 (converted)): 8.51 µM; IC50 (A2780; read-out: IC50): 25.7 µM; IC50 (A2780; read-out: pIC50 (converted)): 24.5 µM; Ratio IC50 [14]: 1.77; IC50 (KB 3-1 [5]; read-out: IC50): 8.2 µM; IC50 (KB 3-1 [5]; read-out: pIC50 (converted)): 7.76 µM; Ratio IC50 [15]: 3.55; IC50 ([16]; read-out: IC50): 8.78 µM; IC50 ([16]; read-out: pIC50 (converted)): 8.91 µM; inhibition (MES-SA/Dx5 [17]): Active; inhibition (MES-SA/Dx5 [18]): Active; Ratio IC50 [19]: 1.82; Activity (MES-SA/Dx5 [20]): inactive; IC50 (MES-SA/Dx5 [7]; read-out: IC50): 4.74 µM; IC50 (MES-SA/Dx5 [7]; read-out: pIC50 (converted)): 4.68 µM

With `COc1ccc(NC(=S)NNC(=S)Nc2ccc(OC)cc2)cc1` as the molecule, how does the Activity (MES-SA/Dx5 [21]) read?
The Activity was “inactive”.

What about the pIC50 (MES-SA [3]) of the same molecule?
Its pIC50 is “inactive”.

What about the Activity (MES-SA [22]) of the same molecule?
Its Activity is “inactive”.

And the pIC50 (MES-SA/Dx5 [7])?
The pIC50 was “inactive”.
